From ChEMBL document CHEMBL4382209, “Comparison between porphin, chlorin and bacteriochlorin derivatives for photodynamic therapy: Synthesis, photophysical properties, and biological activity” (Eur J Med Chem, 2018)
Active and inactive are the calls of the source. The calls are words filed in the database; no cut-off is given here.

How the values were obtained:
[1] = Dark toxicity in human ECA109 cells assessed as decrease in cell viability after 24 hrs by MTT assay; assay type: cell-based, ECa-109
ECa-109 cell line [2] = test: Phototoxicity against human ECA109 cells assessed as decrease in cell viability after 24 hrs at 16 J/cm2 irradiation by MTT assay; assay type: functional, cell-based; conditions: ECa-109, light or radiation study
Summary of the method: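 Eca-109 cells (5×10^4/well, attached for 24 h) took up compound (0–16 μM) for 24 h. They were washed with PBS and irradiated with Nd:YAG laser at 16 J/cm²: 635 nm for porphins, 650 nm for chlorins, 730 nm for bacteriochlorins. MTT viability was read 24 h later, and IC50 was derived.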

[3] = Dark toxicity in human ECA109 cells assessed as cell survival at 20 uM after 24 hrs by MTT assay relative to control; assay type: cell-based, ECa-109; conditions: read-out: Survival
Summary of the method: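 Eca-109 human esophageal carcinoma cells in RPMI-1640 with 10% FBS, trypsinised and seeded at 5×10^4 cells per well, attached for 24 h. Photosensitiser in medium (0 to 60 μM) was taken up for 24 h and the cells were not irradiated. Viability was read by MTT colorimetric assay 24 h after treatment.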

[4] = Induction of singlet oxygen generation assessed as singlet oxygen quantum yield by measuring DPBF chemical oxidation in DMF solution incubated up to 8 mins at 5 mW/cm2 laser irradiation by UV-Vis spectrophotometry; assay type: functional
[5] = Drug uptake in lysosomes of human ECA109 cells at 10 uM after 4 hrs by Lyso Blue dye-based confocal fluorescence microscopic method; assay type: ADME, subcellular, Lysosome; conditions: eca-109, 4 h
Summary of the method: (§1)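 Eca-109 cells were plated on poly-L-lysine-coated coverslips at 1×10^5 cells/mL. After 24 h, they took up 10 μM compound in the dark for 4 h at 37 °C. They were stained with Mito-tracker Green or Lyso-Blue for 20 min at 37 °C, rinsed, and fixed in 4% paraformaldehyde at 4 °C for 30 min. Confocal imaging used sequential scans, exciting at 490 nm (Mito), 373 nm (Lyso, PS).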

[6] = Induction of singlet oxygen generation assessed as singlet oxygen quantum yield by measuring DPBF chemical oxidation in DMF solution incubated up to 5 mins at 5 mW/cm2 laser irradiation by UV-Vis spectrophotometry; assay type: functional
ECa-109 cell line [7] = test: Antitumor activity against human ECA109 cells xenografted in BALB/c nude mouse assessed as tumor size at 5 mg/kg, iv treated for 24 hrs before 120 J/cm2 laser light irradiation for 5 mins and measured every other day up to 14 days (reference value: 785 +/- 37 mm3); assay type: functional
Summary of the method: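 Eca-109 s.c. xenografts (5×10^6 cells, right forelimb) were grown in female BALB/c nude mice to ~100 mm³. Compound 5 mg/kg in 0.2 mL went i.v. into the tail vein. At 24 h, restrained unanaesthetised mice got 730 nm laser at 120 J/cm² to the tumour. Controls received no PS or light; 6 mice/group. Volume LW²/2 was taken every two days for 14 days.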

ECa-109 cell line [8] = test: Antitumor activity against human ECA109 cells xenografted in BALB/c nude mouse assessed as tumor size at 5 mg/kg, iv measured every other day up to 14 days; assay type: functional, organism-based
Summary of the method: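 Four-week-old female BALB/c nude mice were given 5×10^6 Eca-109 cells s.c. in PBS into the right forelimb. At about 100 mm³ (~14 days), the compound was given at 5 mg/kg in 0.2 mL via the lateral tail vein, with no irradiation; 6 mice/group. Orthogonal L and W were measured every two days for 14 days, and V = LW²/2.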

[9] = Drug uptake in mitochondria of human ECA109 cells at 10 uM after 4 hrs by Mito Tracker green dye-based confocal fluorescence microscopic method; assay type: ADME; conditions: eca-109, 4 h; summary of the method: as §1
[10] = Induction of singlet oxygen generation assessed as singlet oxygen quantum yield by measuring DPBF chemical oxidation in DMF solution incubated up to 4 mins at 5 mW/cm2 laser irradiation by UV-Vis spectrophotometry; assay type: functional

**Q.** For `COc1ccc(-c2c3nc(cc4ccc([nH]4)c(-c4ccc(OC)c(OCCCC(=O)O)c4)c4nc(cc5ccc2[nH]5)CC4)C=C3)cc1OCCCC(=O)O`, which IC50 at 24 h [1] is on record?
**A.** > 300 µM

**Q.** And the IC50 (ECa-109 cell line [2])?
**A.** 2.83 µM

**Q.** What about the viability at 24 h, 20 µM [3] of the same compound?
**A.** 80%

**Q.** What about the DPBF oxidation rate constant [4] of the same compound?
**A.** 19.8 ×10⁻² k/min

**Q.** Which results are given for `O=C(O)CCCOc1cccc(-c2c3nc(cc4ccc([nH]4)c(-c4cccc(OCCCC(=O)O)c4)c4nc(cc5ccc2[nH]5)CC4)CC3)c1`?
**A.** IC50 at 24 h [1]: > 500 µM; Drug uptake [5]: Active; Activity [6]: 69.1 ×10⁻² k/min; Activity (ECa-109 cell line [7]): 126 mm3; IC50 (ECa-109 cell line [2]): 2.43 µM; Activity (ECa-109 cell line [8]): inactive; Drug uptake [9]: Active; viability at 24 h, 20 µM [3]: 80%

**Q.** For `COc1ccc(-c2c3nc(cc4ccc([nH]4)c(-c4ccc(OC)c(OCC(=O)O)c4)c4nc(cc5ccc2[nH]5)C=C4)C=C3)cc1OCC(=O)O`, which IC50 at 24 h [1] is on record?
**A.** 158 µM

**Q.** And the IC50 (ECa-109 cell line [2])?
**A.** 12.5 µM

**Q.** And the viability at 24 h, 20 µM [3]?
**A.** 80%

**Q.** And the DPBF oxidation rate constant [4]?
**A.** 2.41 ×10⁻² k/min

**Q.** Which results are given for `O=C(O)CCCOc1cccc(-c2c3nc(cc4ccc([nH]4)c(-c4cccc(OCCCC(=O)O)c4)c4nc(cc5ccc2[nH]5)C=C4)C=C3)c1`?
**A.** IC50 at 24 h [1]: 271 µM; IC50 (ECa-109 cell line [2]): 8.19 µM; viability at 24 h, 20 µM [3]: 80%; DPBF oxidation rate constant [4]: 1.93 ×10⁻² k/min

**Q.** What does the source list for `O=C(O)CCCOc1cccc(-c2c3nc(cc4ccc([nH]4)c(-c4cccc(OCCCC(=O)O)c4)c4nc(cc5ccc2[nH]5)CC4)C=C3)c1`?
**A.** IC50 at 24 h [1]: > 300 µM; IC50 (ECa-109 cell line [2]): 2.65 µM; viability at 24 h, 20 µM [3]: 80%; DPBF oxidation rate constant [4]: 24.9 ×10⁻² k/min

**Q.** For `COc1ccc(-c2c3nc(cc4ccc([nH]4)c(-c4ccc(OC)c(OCCCC(=O)O)c4)c4nc(cc5ccc2[nH]5)C=C4)C=C3)cc1OCCCC(=O)O`, which IC50 at 24 h [1] is on record?
**A.** 183 µM

**Q.** And the IC50 (ECa-109 cell line [2])?
**A.** 10.1 µM

**Q.** What about the viability at 24 h, 20 µM [3] of the same compound?
**A.** 80%

**Q.** What about the DPBF oxidation rate constant [4] of the same compound?
**A.** 1.68 ×10⁻² k/min

**Q.** Which IC50 at 24 h [1] does the source give for `COc1ccc(-c2c3nc(cc4ccc([nH]4)c(-c4ccc(OC)c(OCCCC(=O)O)c4)c4nc(cc5ccc2[nH]5)CC4)CC3)cc1OCCCC(=O)O` here?
**A.** > 300 µM

**Q.** And the Activity [10]?
**A.** 48.6 ×10⁻² k/min

**Q.** What about the IC50 (ECa-109 cell line [2]) of the same compound?
**A.** 2.47 µM

**Q.** What about the viability at 24 h, 20 µM [3] of the same compound?
**A.** 80%

**Q.** Which IC50 at 24 h [1] does the source give for `COc1ccc(-c2c3nc(cc4ccc([nH]4)c(-c4ccc(OC)c(OCC(=O)O)c4)c4nc(cc5ccc2[nH]5)CC4)CC3)cc1OCC(=O)O` here?
**A.** 187 µM

**Q.** And the IC50 (ECa-109 cell line [2])?
**A.** 3.09 µM

**Q.** What about the viability at 24 h, 20 µM [3] of the same compound?
**A.** 80%

**Q.** And the DPBF oxidation rate constant [4]?
**A.** 38.7 ×10⁻² k/min

**Q.** What does the source list for `O=C(O)COc1cccc(-c2c3nc(cc4ccc([nH]4)c(-c4cccc(OCC(=O)O)c4)c4nc(cc5ccc2[nH]5)CC4)C=C3)c1`?
**A.** IC50 at 24 h [1]: 91.8 µM; Activity [6]: 4.06 ×10⁻² k/min; IC50 (ECa-109 cell line [2]): 3.31 µM; viability at 24 h, 20 µM [3]: 80%

**Q.** For `COc1ccc(-c2c3nc(cc4ccc([nH]4)c(-c4ccc(OC)c(OCC(=O)O)c4)c4nc(cc5ccc2[nH]5)CC4)C=C3)cc1OCC(=O)O`, which IC50 at 24 h [1] is on record?
**A.** 111 µM

**Q.** And the IC50 (ECa-109 cell line [2])?
**A.** 3.14 µM

**Q.** What about the viability at 24 h, 20 µM [3] of the same compound?
**A.** 80%

**Q.** What about the DPBF oxidation rate constant [4] of the same compound?
**A.** 14.2 ×10⁻² k/min

**Q.** For `O=C(O)COc1cccc(-c2c3nc(cc4ccc([nH]4)c(-c4cccc(OCC(=O)O)c4)c4nc(cc5ccc2[nH]5)CC4)CC3)c1`, which IC50 at 24 h [1] is on record?
**A.** 162 µM

**Q.** And the IC50 (ECa-109 cell line [2])?
**A.** 2.62 µM

**Q.** And the viability at 24 h, 20 µM [3]?
**A.** 80%

**Q.** What about the DPBF oxidation rate constant [4] of the same compound?
**A.** 30.9 ×10⁻² k/min

**Q.** With `O=C(O)COc1cccc(-c2c3nc(cc4ccc([nH]4)c(-c4cccc(OCC(=O)O)c4)c4nc(cc5ccc2[nH]5)C=C4)C=C3)c1` as the compound, how does the IC50 at 24 h [1] read?
**A.** 74.6 µM

**Q.** What about the IC50 (ECa-109 cell line [2]) of the same compound?
**A.** 9.41 µM

**Q.** And the viability at 24 h, 20 µM [3]?
**A.** 80%

**Q.** What about the DPBF oxidation rate constant [4] of the same compound?
**A.** 0.829 ×10⁻² k/min
